Measurements: ChEMBL document CHEMBL1128214, “Structure-based design of sulfonamide-substituted non-peptidic HIV protease inhibitors” (J Med Chem, 1995)
pIC50, pKi: −log10 of the molar value. Blank lines part the entries; values can stand above or below the molecule they belong to.

Key:
[1] = target: Human immunodeficiency virus type 1 protease (Human immunodeficiency virus 1, UniProt Q72874); experiment: Inhibitory activity against HIV-1 protease
[2] = tested on: Human immunodeficiency virus 1; experiment: Antiviral potency of compound determined against human immunodeficiency virus type 1; type: functional, organism-based
Summary of the method: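 Antiviral activity measured in MT4 cells acutely infected with HIV-1 IIIB; potency reported as IC50.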

[3] = Maximum concentration was determined in an aqueous sodium hydroxide solution adjusted to pH 10 at 10 mg/kg dosage administered perorally in dog; type: ADME, organism-based, Canis lupus familiaris; design: dose 10 mg/kg, route oral; conditions: in vivo, po
Summary of the method: (§1)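 Single oral dose given as an aqueous sodium hydroxide solution adjusted to pH 10. Plasma concentrations were followed over time. Cmax, tmax and bioavailability (F) were calculated from the time-course data by noncompartmental analysis. Values are mean ± SD.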

[4] = Maximum concentration was determined in an aqueous sodium hydroxide solution adjusted to pH 10 at 5 mg/kg dosage administered perorally in rats; type: ADME, organism-based; design: dose 5 mg/kg, route oral; conditions: rat, in vivo, po; summary of the method: as §1
[5] = Time of maximum concentration was determined in an aqueous sodium hydroxide solution adjusted to pH 10 at 10 mg/kg dosage administered perorally in dog; type: ADME, organism-based, Canis lupus familiaris; design: dose 10 mg/kg, route oral; conditions: in vivo, po; summary of the method: as §1
[6] = Time of maximum concentration was determined in an aqueous sodium hydroxide solution adjusted to pH 10 at 5 mg/kg dosage administered perorally in rats; type: ADME, organism-based; design: dose 5 mg/kg, route oral; conditions: rat, in vivo, po; summary of the method: as §1
[7] = Bioavailability (F) was determined in an aqueous sodium hydroxide solution adjusted to pH 10 at 10 mg/kg dosage administered perorally in dog; type: ADME, organism-based; conditions: eutheria, in vivo, po; summary of the method: as §1
[8] = Bioavailability (F) was determined in an aqueous sodium hydroxide solution adjusted to pH 10 at 5 mg/kg dosage administered perorally in rats; type: ADME, organism-based; conditions: eutheria, in vivo, po; summary of the method: as §1
[9] = The steady-state volume of distribution was determined in an aqueous sodium hydroxide solution adjusted to pH 10 at 2.5 mg/kg administered intravenously dosage in rats; type: ADME, organism-based; design: dose 2.5 mg/kg, route intravenous; conditions: rat, in vivo, iv, read-out: Vss
Summary of the method: (§2)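 Plasma concentration–time data were analysed by noncompartmental methods. The […] (β) and half-life were estimated, and total body clearance and steady-state volume of distribution were calculated. Values are mean ± SD.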

[10] = The total body administered intravenously in dog; type: ADME, organism-based, Canis lupus familiaris; conditions: in vivo, iv, read-out: Vss; summary of the method: as §2
[11] = The half life time estimated was determined in an aqueous sodium hydroxide solution adjusted to pH 10 at 5 mg/kg dosage administered intravenously in dog; type: ADME, organism-based; design: dose 5 mg/kg, route intravenous; conditions: in vivo, iv; summary of the method: as §2
[12] = The half life time estimated was determined in an aqueous sodium hydroxide solution adjusted to pH 10 at 2.5 mg/kg dosage administered intravenously in rats; type: ADME, organism-based; design: dose 2.5 mg/kg, route intravenous; conditions: rat, in vivo, iv; summary of the method: as §2

Structure (SMILES): Cc1ccccc1S(=O)(=O)Nc1cccc(C(c2c(O)c3c(oc2=O)CCCCCC3)C2CC2)c1 (stereo not drawn)
pKi [1]: 8.05 | pIC50 [2]: < 5.00

Structure (SMILES): Cc1ccc(S(=O)(=O)Nc2cccc(C(c3c(O)c4c(oc3=O)CCCCCC4)C3CC3)c2)cc1 (stereo not drawn)
pKi [1]: 8.52 | pIC50 [2]: 5.44

Structure (SMILES): Cc1cccc(S(=O)(=O)Nc2cccc(C(c3c(O)c4c(oc3=O)CCCCCC4)C3CC3)c2)c1 (stereo not drawn)
pKi [1]: 8.30 | pIC50 [2]: 5.40

Cmax [3]: 156 µM | Cmax [4]: 24.2 µM | Tmax [5]: 1 h | Tmax [6]: 1 h | bioavailability [7]: 76.7% | bioavailability [8]: 41.9% | Vd [9]: 0.11 L/kg | Vd [10]: 0.084 L/kg | half-life [11]: 6.3 h | pIC50 [2]: 5.82 | half-life [12]: 3 h
Structure (SMILES): N#Cc1ccc(S(=O)(=O)Nc2cccc(C(c3c(O)c4c(oc3=O)CCCCCC4)C3CC3)c2)cc1 (stereo not drawn)

pIC50 [2]: 5.30
Structure (SMILES): O=c1c2c(oc(O)c1C(c1cccc(NS(=O)(=O)c3ccccc3)c1)C1CC1)CCCCCC2 (stereo not drawn)
